Where “and” joins values, the source holds several entries; their conditions need not be identical. Equal entries are not always repeated.
Assay: CRRL conjugation kinetics of BQ with methoxyamine by UV–vis spectroscopy
Format: physicochemical
Details: PBS, room temperature
In short: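 BQ (200 μM) was reacted with excess methoxyamine (100 mM and other concentrations) in Dulbecco's PBS at room temperature. Readings were taken in quartz cells, starting immediately after mixing. Repeated UV-vis spectra tracked BQ at 248 nm and QO at 320 nm. Both traces were fitted to pseudo-first-order exponentials to give k′, and the slope of k′ versus [methoxyamine] gave the second-order rate constant.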

SMILES: O=C1C=CC(=O)C=C1 [BQ, benzoquinone]
- pseudo-first-order k′ of conversion of BQ to QO (BQ 200 μM, methoxyamine 100 mM, UV–vis (248 and 320 nm)): 4.2 × 10^–3 s^–1
- second-order rate constant k for CRRL conjugation (BQ with CH3ONH2 to QO) (from plot of k′ versus [methoxyamine], UV–vis): 3.4 × 10^–2 (±6.5 × 10^–4) M^–1s^–1 and 3.41 × 10^–2 (±6.5 × 10^–4) M^–1s^–1

Source: publication PMC3983135 (Bioconjugate Chemistry, 2014)
